Experimental data published in ChEMBL document CHEMBL1121403, “Synthesis and mutagenicity of A-ring reduced analogues of 7,12-dimethylbenz[a]anthracene” (1980).

What was measured:
Salmonella typhimurium [1] = assay: Mutagenic activity by measuring net reverent colonies per 10 ug of compound with Salmonella Typhimurium (TA 100 strain) in presence of S9 fraction; assay type: functional, Salmonella enterica subsp. enterica serovar Typhimurium
Outline: (§1)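 Standard Ames soft-agar plating with doses given in Me2SO. Five or more doses from 1 to ≥10 μg/plate were tested with and without S-9 mix from PCB-induced rat liver, at 20 μL S-9/plate from a common pool. Duplicate plates per dose, triplicate for spontaneous revertants. 2-Aminoanthracene served as activation control. Net revertants per 10 μg came from regression of the linear dose-response portion.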

Salmonella typhimurium [2] = assay: Mutagenic activity by measuring net reverent colonies per 10 ug of compound with Salmonella Typhimurium (TA1537 strain) in absence of S9 fraction; - indicates no mutagenic response; assay type: functional, organism-based; conditions: Salmonella enterica subsp. enterica serovar Typhimurium
Outline: (§2)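 Frame-shift strain TA1537 in Ames soft-agar plating with doses given in Me2SO, tested at up to 15 or 10 μg/plate with and without S-9 (PCB-induced rat liver, 20 μL/plate). Duplicate plates per dose, triplicate spontaneous. Scored mutagenic if reversion was dose-dependent and at least twice spontaneous. Values were normalized to net revertants per 10 μg.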

Salmonella typhimurium [3] = assay: Mutagenic activity by measuring net reverent colonies per 10 ug of compound with Salmonella Typhimurium (TA1537 strain) in presence of S9 fraction; - indicates no mutagenic response; assay type: functional, organism-based; conditions: Salmonella enterica subsp. enterica serovar Typhimurium; outline: as §2
Salmonella typhimurium [4] = assay: Mutagenic activity by measuring net reverent colonies per 10 ug of compound with Salmonella Typhimurium (TA 98 strain) in absence of S9 fraction; assay type: functional, Salmonella enterica subsp. enterica serovar Typhimurium; outline: as §1
Salmonella typhimurium [5] = assay: Mutagenic activity by measuring net reverent colonies per 10 ug of compound with Salmonella Typhimurium (TA 100 strain) in absence of S9 fraction; assay type: functional, Salmonella enterica subsp. enterica serovar Typhimurium; outline: as §1
Salmonella typhimurium [6] = assay: Mutagenic activity by measuring net reverent colonies per 10 ug of compound with Salmonella Typhimurium (TA 98 strain) in presence of S9 fraction; assay type: functional, Salmonella enterica subsp. enterica serovar Typhimurium; outline: as §1
Salmonella typhimurium [7] = assay: Mutagenic activity by measuring net reverent colonies per 10 ug of compound with Salmonella Typhimurium (TA1537 strain) in presence of S9 fraction; assay type: functional, Salmonella enterica subsp. enterica serovar Typhimurium; outline: as §2
Salmonella typhimurium [8] = assay: Mutagenic activity by measuring net reverent colonies per 10 ug of compound with Salmonella Typhimurium (TA 98 strain) in absence of S9 fraction; - indicates no mutagenic response; assay type: functional, organism-based; conditions: Salmonella enterica subsp. enterica serovar Typhimurium; outline: as §1
Salmonella typhimurium [9] = assay: Mutagenic activity by measuring net reverent colonies per 10 ug of compound with Salmonella Typhimurium (TA 100 strain) in absence of S9 fraction; - indicates no mutagenic response; assay type: functional, organism-based; conditions: Salmonella enterica subsp. enterica serovar Typhimurium; outline: as §1
Salmonella typhimurium [10] = assay: Mutagenic activity by measuring net reverent colonies per 10 ug of compound with Salmonella Typhimurium (TA1537 strain) in absence of S9 fraction; assay type: functional, Salmonella enterica subsp. enterica serovar Typhimurium; outline: as §2

SMILES | Activity (Salmonella typhimurium [1]) | Activity (Salmonella typhimurium [2]) | Activity (Salmonella typhimurium [3]) | Activity (Salmonella typhimurium [4]) | Activity (Salmonella typhimurium [5]) | Activity (Salmonella typhimurium [6]) | Activity (Salmonella typhimurium [7]) | Activity (Salmonella typhimurium [8]) | Activity (Salmonella typhimurium [9]) | Activity (Salmonella typhimurium [10])
Cc1c2ccccc2c(C)c2c3c(ccc12)C=CCC3 | 69 | Not toxic | Not toxic | 146 | 58 | 25 |  |  |  | 
Cc1c2ccccc2c(C)c2c1ccc1ccccc12 | 489 | Not toxic |  |  |  | 58 | 15 | Not toxic | Not toxic | 
Cc1c2ccccc2c(C)c2c3c(ccc12)CCCC3 | 270 |  |  | 47 | 173 | 78 | 7 |  |  | 42
